According to ChEMBL document CHEMBL1158179, “Facile synthesis of dithiatetraaza-macrocycles of potential anti-inflammatory activity” (Eur J Med Chem, 2008):

Tests used:
Rattus norvegicus [1] = assay: Antiinflammatory activity against carrageenan-induced paw edema in Wister albino rat at 50 mg/kg, ip administered 1 hr before inflammation induction assessed after 4 hrs relative to indomethacin; assay type: functional; settings: route intraperitoneal
Procedure, shortened: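 Same rat carrageenan paw oedema protocol: i.p. dosing in DMSO 1 h before carrageenan, with paw volume read by plethysmometer at 4 h. Potency is the % oedema inhibition of the test group divided by that of the indomethacin (10 mg/kg i.p.) group.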

Rattus norvegicus [2] = assay: Antiinflammatory activity against carrageenan-induced paw edema in Wister albino rat at 50 mg/kg, ip administered 1 hr before inflammation induction assessed after 4 hrs; assay type: functional; settings: route intraperitoneal
Procedure, shortened: (§1)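 Wistar albino rats of either sex (pregnant females excluded), 160–190 g, 6 per group, kept at 22 °C on a 12 h light/dark cycle. Agent in DMSO given i.p. 1 h before 0.1 ml of 1% carrageenan in saline was injected subcutaneously into the right hind paw. Controls got DMSO. Oedema was paw volume by plethysmometer minus initial volume. Values are % inhibition = (Vc−Vt)/Vc×100; means ± SE, one-way ANOVA with LSD, p<0.05.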

Mus musculus [3] = assay: Toxicity in albino mouse at 500 mg/kg, ip assessed as mortality after 24 hrs by LD50 standard method; assay type: organism-based; parameters: dose 500 mg/kg, route intraperitoneal; settings: in vivo
Procedure, shortened: (§2)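 Albino mice, 20-25 g, 9 groups of 6; test agents dissolved in DMSO and given intraperitoneally at 500, 750 and 1000 mg/kg body weight; controls received DMSO only. Toxic symptoms, mortality and postmortem findings recorded 24 h after administration; LD50 computed by formula from largest dose killing all animals, mean dead between successive groups, dose factor and group size.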

Rattus norvegicus [4] = assay: Antiinflammatory activity against carrageenan-induced paw edema in Wister albino rat at 50 mg/kg, ip administered 1 hr before inflammation induction assessed after 2 hrs; assay type: functional; settings: route intraperitoneal; procedure, shortened: as §1
Mus musculus [5] = assay: Toxicity in albino mouse at 750 mg/kg, ip assessed as mortality after 24 hrs by LD50 standard method; assay type: organism-based; parameters: dose 750 mg/kg, route intraperitoneal; settings: in vivo; procedure, shortened: as §2
Rattus norvegicus [6] = assay: Antiinflammatory activity against carrageenan-induced paw edema in Wister albino rat at 50 mg/kg, ip administered 1 hr before inflammation induction assessed after 1 hr; assay type: functional; settings: route intraperitoneal; procedure, shortened: as §1
Mus musculus [7] = assay: Toxicity in albino mouse at 1000 mg/kg, ip assessed as mortality after 24 hrs by LD50 standard method; assay type: organism-based; parameters: dose 1000 mg/kg, route intraperitoneal; settings: in vivo; procedure, shortened: as §2
Rattus norvegicus [8] = assay: Antiinflammatory activity against carrageenan-induced paw edema in Wister albino rat at 50 mg/kg, ip administered 1 hr before inflammation induction assessed after 3 hrs; assay type: functional; settings: route intraperitoneal; procedure, shortened: as §1
Rattus norvegicus [9] = assay: Antiinflammatory activity against carrageenan-induced paw edema in Wister albino rat at 10 mg/kg, ip administered 1 hr before inflammation induction assessed after 1 hr; assay type: functional; settings: route intraperitoneal; procedure, shortened: as §1
Rattus norvegicus [10] = assay: Antiinflammatory activity against carrageenan-induced paw edema in Wister albino rat at 10 mg/kg, ip administered 1 hr before inflammation induction assessed after 4 hrs; assay type: functional; settings: route intraperitoneal; procedure, shortened: as §1
Rattus norvegicus [11] = assay: Antiinflammatory activity against carrageenan-induced paw edema in Wister albino rat at 10 mg/kg, ip administered 1 hr before inflammation induction assessed after 2 hrs; assay type: functional; settings: route intraperitoneal; procedure, shortened: as §1
Rattus norvegicus [12] = assay: Antiinflammatory activity against carrageenan-induced paw edema in Wister albino rat at 10 mg/kg, ip administered 1 hr before inflammation induction assessed after 3 hrs; assay type: functional; settings: route intraperitoneal; procedure, shortened: as §1

SMILES | Ratio (Rattus norvegicus [1]) | inhibition in vivo at 50 mg/kg (Rattus norvegicus [2]) [%] | also measured
S=C(Nc1ccccc1)Nc1ccccc1SCCCSc1ccccc1NC(=S)Nc1ccccc1 | 0.66 | 38 | –
O=C1Nc2ccc(cc2)NC(=O)Nc2ccccc2SCCCSc2ccccc2N1 | 0.85 | 48.9 | Activity (Mus musculus [3]): Non-toxic; inhibition in vivo at 50 mg/kg (Rattus norvegicus [4]): 44%; Activity (Mus musculus [5]): Non-toxic; inhibition in vivo at 50 mg/kg (Rattus norvegicus [6]): 45.4%; Activity (Mus musculus [7]): Non-toxic; inhibition in vivo at 50 mg/kg (Rattus norvegicus [8]): 46.6%
O=C(Nc1ccc(Cl)c(Cl)c1)Nc1ccccc1SCCCSc1ccccc1NC(=O)Nc1ccc(Cl)c(Cl)c1 | 0.49 | 28.3 | –
COc1ccc(NC(=O)Nc2ccccc2SCCSc2ccccc2NC(=O)Nc2ccc(OC)cc2)cc1 | 0.9 | 51.9 | Activity (Mus musculus [3]): Non-toxic; inhibition in vivo at 50 mg/kg (Rattus norvegicus [4]): 38.4%; Activity (Mus musculus [5]): Non-toxic; inhibition in vivo at 50 mg/kg (Rattus norvegicus [6]): 35.2%; Activity (Mus musculus [7]): Non-toxic; inhibition in vivo at 50 mg/kg (Rattus norvegicus [8]): 39.2%
COc1ccc(NC(=O)Nc2ccccc2SCCCSc2ccccc2NC(=O)Nc2ccc(OC)cc2)cc1 | 0.61 | 35 | –
CCNC(=O)Nc1ccccc1SCCSc1ccccc1NC(=O)NCC | 0.57 | 33.1 | –
S=C(Nc1ccccc1)Nc1ccccc1SCCSc1ccccc1NC(=S)Nc1ccccc1 | 0.75 | 43.3 | –
O=C(Nc1ccccc1)Nc1ccccc1SCCSc1ccccc1NC(=O)Nc1ccccc1 | 0.57 | 32.8 | –
O=C(Nc1ccccc1)Nc1ccccc1SCCCSc1ccccc1NC(=O)Nc1ccccc1 | 0.51 | 29.6 | –
O=C1Nc2ccc(cc2)NC(=O)Nc2ccccc2SCCSc2ccccc2N1 | 0.61 | 34.9 | –
O=C(Nc1ccc(Cl)c(Cl)c1)Nc1ccccc1SCCSc1ccccc1NC(=O)Nc1ccc(Cl)c(Cl)c1 | 0.12 | 7.1 | –
CCNC(=O)Nc1ccccc1SCCCSc1ccccc1NC(=O)NCC | 0.73 | 42.1 | –
COc1ccc2c(c1)c(CC(=O)O)c(C)n2C(=O)c1ccc(Cl)cc1 [INDOMETHACIN] | – | – | inhibition in vivo at 10 mg/kg (Rattus norvegicus [9]): 50.5%; inhibition in vivo at 10 mg/kg (Rattus norvegicus [10]): 57.6%; inhibition in vivo at 10 mg/kg (Rattus norvegicus [11]): 48.2%; inhibition in vivo at 10 mg/kg (Rattus norvegicus [12]): 50.1%
